Measurements from ChEMBL document CHEMBL1909630, “Azaxanthene based selective glucocorticoid receptor modulators: design, synthesis, and pharmacological evaluation of (S)-4-(5-(1-((1,3,4-thiadiazol-2-yl)amino)-2-methyl-1-oxopropan-2-yl)-5H-chromeno[2,3-b]pyridin-2-yl)-2-fluoro-N,N-dimethylbenzamide (BMS-776532) and its methylene homologue …” (J Med Chem, 2011).

Key:
[1] = biological target: T1, Glucocorticoid receptor (Homo sapiens, UniProt P04150); assay: Displacement of GS-red from glucocorticoid receptor by fluorescence polarization assay
T1 sequence (P04150 whole entry): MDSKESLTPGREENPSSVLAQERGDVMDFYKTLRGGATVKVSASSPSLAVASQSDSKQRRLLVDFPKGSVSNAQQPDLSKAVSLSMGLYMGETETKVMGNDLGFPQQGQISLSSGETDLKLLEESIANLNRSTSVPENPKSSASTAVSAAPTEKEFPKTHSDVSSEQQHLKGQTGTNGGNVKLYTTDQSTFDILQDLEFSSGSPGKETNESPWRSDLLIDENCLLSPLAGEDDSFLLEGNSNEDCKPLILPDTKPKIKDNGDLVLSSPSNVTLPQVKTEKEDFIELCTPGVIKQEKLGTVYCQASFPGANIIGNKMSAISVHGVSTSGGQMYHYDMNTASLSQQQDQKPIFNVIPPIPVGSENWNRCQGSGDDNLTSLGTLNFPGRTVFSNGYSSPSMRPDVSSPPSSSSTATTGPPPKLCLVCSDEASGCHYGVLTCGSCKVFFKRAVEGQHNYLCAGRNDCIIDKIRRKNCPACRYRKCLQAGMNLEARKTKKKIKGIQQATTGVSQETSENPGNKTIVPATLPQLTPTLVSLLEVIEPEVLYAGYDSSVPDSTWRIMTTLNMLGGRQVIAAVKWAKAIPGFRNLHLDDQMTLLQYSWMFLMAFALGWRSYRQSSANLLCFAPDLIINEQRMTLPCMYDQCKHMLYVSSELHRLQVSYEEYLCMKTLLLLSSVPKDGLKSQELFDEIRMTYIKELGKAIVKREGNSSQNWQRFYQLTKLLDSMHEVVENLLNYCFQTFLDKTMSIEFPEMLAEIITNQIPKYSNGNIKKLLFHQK

[2] = biological target: T2, Progesterone receptor (Homo sapiens, UniProt P06401); assay: Displacement of fluorescently labeled ligand from progesterone receptor by fluorescence polarization assay
T2 sequence (P06401 whole entry): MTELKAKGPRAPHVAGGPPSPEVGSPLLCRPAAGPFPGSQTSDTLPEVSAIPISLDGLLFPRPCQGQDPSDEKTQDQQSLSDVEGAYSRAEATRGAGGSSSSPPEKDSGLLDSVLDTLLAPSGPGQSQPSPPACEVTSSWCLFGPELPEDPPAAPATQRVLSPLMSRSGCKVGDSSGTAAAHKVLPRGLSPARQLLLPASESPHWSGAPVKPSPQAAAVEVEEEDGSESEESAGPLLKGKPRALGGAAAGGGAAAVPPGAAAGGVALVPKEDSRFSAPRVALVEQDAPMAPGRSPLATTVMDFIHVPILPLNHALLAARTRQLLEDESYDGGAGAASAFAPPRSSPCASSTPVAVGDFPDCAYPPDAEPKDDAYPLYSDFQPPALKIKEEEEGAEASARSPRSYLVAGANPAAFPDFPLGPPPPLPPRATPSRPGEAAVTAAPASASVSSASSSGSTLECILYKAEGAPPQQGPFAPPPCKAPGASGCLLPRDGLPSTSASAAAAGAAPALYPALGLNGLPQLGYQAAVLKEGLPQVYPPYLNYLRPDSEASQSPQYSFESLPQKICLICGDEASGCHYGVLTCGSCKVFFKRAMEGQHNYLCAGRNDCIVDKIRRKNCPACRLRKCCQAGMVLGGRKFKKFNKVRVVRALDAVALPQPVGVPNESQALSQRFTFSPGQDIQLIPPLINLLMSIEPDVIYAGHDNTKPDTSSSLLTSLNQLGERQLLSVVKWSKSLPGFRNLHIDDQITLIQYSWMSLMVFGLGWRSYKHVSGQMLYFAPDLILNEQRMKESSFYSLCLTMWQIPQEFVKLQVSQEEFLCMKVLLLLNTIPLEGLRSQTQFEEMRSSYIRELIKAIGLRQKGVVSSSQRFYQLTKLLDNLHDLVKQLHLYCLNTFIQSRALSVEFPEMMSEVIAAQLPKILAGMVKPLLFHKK

[3] = biological target: T3, Estrogen receptor (Homo sapiens, UniProt P03372); assay: Displacement of fluorescently labeled ligand from ERalpha receptor by fluorescence polarization assay
T3 sequence (P03372 whole entry): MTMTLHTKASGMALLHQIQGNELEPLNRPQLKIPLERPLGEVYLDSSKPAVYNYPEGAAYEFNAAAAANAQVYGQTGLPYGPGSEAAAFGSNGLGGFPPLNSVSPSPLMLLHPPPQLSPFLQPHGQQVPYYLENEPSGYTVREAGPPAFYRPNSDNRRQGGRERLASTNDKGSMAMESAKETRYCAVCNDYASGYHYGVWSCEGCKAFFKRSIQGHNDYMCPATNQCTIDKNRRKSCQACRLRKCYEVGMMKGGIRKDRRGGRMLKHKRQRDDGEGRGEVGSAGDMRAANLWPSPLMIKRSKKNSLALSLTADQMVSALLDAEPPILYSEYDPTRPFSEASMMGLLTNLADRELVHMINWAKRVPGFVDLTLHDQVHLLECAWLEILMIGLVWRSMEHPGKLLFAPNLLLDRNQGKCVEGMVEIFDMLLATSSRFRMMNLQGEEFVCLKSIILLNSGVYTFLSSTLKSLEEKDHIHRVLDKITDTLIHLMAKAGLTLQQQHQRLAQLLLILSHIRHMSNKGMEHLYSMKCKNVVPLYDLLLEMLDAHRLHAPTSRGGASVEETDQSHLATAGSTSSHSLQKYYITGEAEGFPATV
In short: (§1)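 Binding was measured by fluorescence polarization competition between compound and a fluorescent ligand for full-length receptor or ligand-binding domain. Values are means of at least two experiments.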

[4] = biological target: T4, Mineralocorticoid receptor (Homo sapiens, UniProt P08235); assay: Agonist activity at human mineralocorticoid receptor expressed in human A549 cells by fluorescence polarization assay; format: functional, cell-based
T4 sequence (P08235 whole entry): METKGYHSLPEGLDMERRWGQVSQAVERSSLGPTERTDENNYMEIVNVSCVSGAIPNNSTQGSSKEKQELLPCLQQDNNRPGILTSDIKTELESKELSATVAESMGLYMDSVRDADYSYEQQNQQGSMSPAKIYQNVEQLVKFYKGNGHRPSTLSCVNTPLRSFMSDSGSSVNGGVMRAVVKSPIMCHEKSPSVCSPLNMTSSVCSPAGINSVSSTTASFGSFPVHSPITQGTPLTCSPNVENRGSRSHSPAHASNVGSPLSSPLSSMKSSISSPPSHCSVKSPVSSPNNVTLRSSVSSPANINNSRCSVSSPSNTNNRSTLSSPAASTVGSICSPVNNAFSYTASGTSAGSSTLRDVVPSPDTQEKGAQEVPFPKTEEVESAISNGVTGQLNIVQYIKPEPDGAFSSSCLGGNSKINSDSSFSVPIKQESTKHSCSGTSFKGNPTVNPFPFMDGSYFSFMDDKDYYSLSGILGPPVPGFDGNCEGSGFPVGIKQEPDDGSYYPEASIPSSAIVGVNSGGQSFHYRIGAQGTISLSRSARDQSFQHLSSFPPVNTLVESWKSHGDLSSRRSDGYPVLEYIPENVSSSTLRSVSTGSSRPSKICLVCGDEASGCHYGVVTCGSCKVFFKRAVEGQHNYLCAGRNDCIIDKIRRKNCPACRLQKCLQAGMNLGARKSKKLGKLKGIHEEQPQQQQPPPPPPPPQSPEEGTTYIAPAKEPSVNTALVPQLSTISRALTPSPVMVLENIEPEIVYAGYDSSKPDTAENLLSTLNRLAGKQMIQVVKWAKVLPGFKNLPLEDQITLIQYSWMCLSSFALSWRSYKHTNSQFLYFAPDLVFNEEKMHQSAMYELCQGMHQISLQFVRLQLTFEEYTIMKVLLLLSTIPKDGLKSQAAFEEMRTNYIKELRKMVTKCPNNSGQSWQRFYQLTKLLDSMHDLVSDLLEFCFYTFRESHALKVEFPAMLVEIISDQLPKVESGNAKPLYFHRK

[5] = biological target: T1, Glucocorticoid receptor; assay: Transrepression activity at glucocorticoid receptor alpha in phorbol myristate acetate-stimulated human A549 cells assessed as inhibition of AP1 response element by luciferase reporter gene assay; format: cell-based
[6] = biological target: T1, Glucocorticoid receptor; assay: Transrepression activity at glucocorticoid receptor alpha in IL-1beta-stimulated human A549 cells assessed as inhibition of NFkappaB-dependent E-selectin transcription by luciferase reporter gene assay; format: cell-based
[7] = biological target: T1, Glucocorticoid receptor; assay: Transactivation activity at GR-alpha in human NP1 Hela cells assessed as induction of GAL4-DBD after 20 hrs by luciferase reporter gene assay; format: cell-based
[8] = biological target: T1, Glucocorticoid receptor; assay: Transactivation activity at glucocorticoid receptor alpha human 13D3/Huh7 cells assessed as induction of TAT activity after 4 hrs by spectrophotometry; format: cell-based, Huh-7
[9] = biological target: T1, Glucocorticoid receptor; assay: Transactivation activity at GR-alpha in human NP1 Hela cells assessed as inhibition of GAL4-DBD after 20 hrs by luciferase reporter gene assay; format: cell-based
[10] = biological target: T5, Androgen receptor (Homo sapiens, UniProt P10275); assay: Displacement of fluorescently labeled ligand from androgen receptor by fluorescence polarization assay; in short: as §1
T5 sequence (P10275 whole entry): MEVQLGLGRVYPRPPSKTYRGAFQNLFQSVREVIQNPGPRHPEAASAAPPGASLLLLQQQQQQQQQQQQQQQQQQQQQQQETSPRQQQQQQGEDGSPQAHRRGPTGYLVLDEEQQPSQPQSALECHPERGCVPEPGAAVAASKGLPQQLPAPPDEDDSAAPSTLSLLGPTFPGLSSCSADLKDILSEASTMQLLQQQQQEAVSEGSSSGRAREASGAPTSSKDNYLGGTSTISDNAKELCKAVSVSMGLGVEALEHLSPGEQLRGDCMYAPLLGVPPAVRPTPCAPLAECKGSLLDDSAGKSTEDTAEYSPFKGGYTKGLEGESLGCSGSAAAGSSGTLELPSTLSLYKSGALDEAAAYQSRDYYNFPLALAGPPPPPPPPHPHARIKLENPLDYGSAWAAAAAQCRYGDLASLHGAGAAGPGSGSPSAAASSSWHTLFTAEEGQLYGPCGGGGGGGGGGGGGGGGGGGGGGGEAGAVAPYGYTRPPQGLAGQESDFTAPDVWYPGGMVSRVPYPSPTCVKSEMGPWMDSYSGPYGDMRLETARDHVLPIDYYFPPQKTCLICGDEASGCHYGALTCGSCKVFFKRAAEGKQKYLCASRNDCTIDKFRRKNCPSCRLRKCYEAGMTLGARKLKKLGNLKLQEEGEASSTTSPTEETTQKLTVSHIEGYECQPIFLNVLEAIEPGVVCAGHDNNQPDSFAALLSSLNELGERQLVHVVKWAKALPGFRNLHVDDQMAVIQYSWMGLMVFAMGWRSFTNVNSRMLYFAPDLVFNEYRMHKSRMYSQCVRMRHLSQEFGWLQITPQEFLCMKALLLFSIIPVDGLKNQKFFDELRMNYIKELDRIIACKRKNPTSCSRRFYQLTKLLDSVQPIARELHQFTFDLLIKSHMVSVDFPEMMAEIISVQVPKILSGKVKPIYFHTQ

[11] = tested on: Blood; assay: Antiinflammatory activity in human whole blood assessed as inhibition of LPS-induced TNFalpha production after overnight incubation by ELISA; format: functional, tissue-based
In short: (§2)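 Whole blood from two donors per experiment was collected into ACD-A. Compounds were added and the blood was incubated about 20 h at 37 °C under 5% CO2. Blood was then stimulated for 5 h with LPS (final 100 ng/mL, for TNFα) or IL-1β (final 10 ng/mL, for IL-8). Plasma TNFα or IL-8 was measured by ELISA. Efficacy was expressed as % of dexamethasone, and values are means of at least two experiments.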

[12] = tested on: Blood; assay: Antiinflammatory activity in human whole blood assessed as inhibition of LPS-induced TNFalpha production after overnight incubation by ELISA relative to Dexamethasone; format: functional; in short: as §2
[13] = tested on: Blood; assay: Antiinflammatory activity in human whole blood assessed as inhibition of TNF-alpha-induced IL-8 production after overnight incubation by ELISA; format: functional, tissue-based
[14] = tested on: Blood; assay: Antiinflammatory activity in human whole blood assessed as inhibition of TNF-alpha-induced IL-8 production after overnight incubation by ELISA relative to dexamethasone; format: functional
[15] = tested on: Blood; assay: Antiinflammatory activity in human whole blood assessed as inhibition of IL-1beta-induced IL-8 production after overnight incubation by ELISA; format: functional, tissue-based; in short: as §2
[16] = tested on: Blood; assay: Antiinflammatory activity in human whole blood assessed as inhibition of IL-1beta-induced IL-8 production after overnight incubation by ELISA relative to Dexamethasone; format: functional; in short: as §2

SMILES	Ki [1] [nM]	Ki [2] [nM]	Ki [3] [nM]	EC50 [4] [nM]	EC50 [5] [nM]	EC50 [6] [nM]	EC50 [7] [nM]	EC50 [8] [nM]	EC50 [9] [nM]	Ki [10] [nM]	EC50 [11] [nM]	EC50 [13] [nM]	EC50 [15] [nM]	Imax [12] [%]	Imax [14] [%]	Imax [16] [%]
CCCc1ccc(-c2ccc3c(n2)Oc2ccccc2[C@H]3C(C)(C)C(=O)Nc2nncs2)cc1	2.4	285	–	–	15.1	29.7	126	823	36	> 5000	–	–	–	–	–	–
CC(C)(C(=O)Nc1nncs1)[C@H]1c2ccccc2Oc2nc(-c3ccc(C(=O)N4CCC(F)(F)C4)c(Cl)c3)ccc21	3.08	–	–	–	50	33.8	165	329	130	–	932	2850	5250	85	59	82
CC(C)(C(=O)Nc1nncs1)[C@H]1c2ccccc2Oc2nc(-c3ccc(C(=O)N4CCOCC4)c(F)c3)ccc21	2.7	–	–	–	11.7	11.7	78.9	93	34.4	–	469	382	789	88	84	92
CC(C)Oc1ccc(-c2ccc3c(n2)Oc2ccccc2[C@@H]3C(C)(C)C(=O)Nc2nncs2)cc1F	3.9	–	–	–	47	73	496	876	162	–	> 5000	> 20000	> 20000	49	12	7

These reach a lower Ki [1]. Values come first.

Ki [1] [nM]	Ki [2] [nM]	Ki [3] [nM]	EC50 [4] [nM]	EC50 [5] [nM]	EC50 [6] [nM]	EC50 [7] [nM]	EC50 [8] [nM]	EC50 [9] [nM]	Ki [10] [nM]	EC50 [11] [nM]	EC50 [13] [nM]	EC50 [15] [nM]	SMILES	Imax [12] [%]	Imax [14] [%]	Imax [16] [%]
1.74	1230	> 75000	> 5000	12.2	4.6	89	22.7	42.7	–	–	–	–	CN(C)C(=O)c1ccc(-c2ccc3c(n2)Oc2ccccc2[C@@H]3C(C)(C)C(=O)Nc2nncs2)cc1	–	–	–
1.6	310	–	–	18.1	–	135	107	77	–	–	–	–	CC(C)Oc1ccc(-c2ccc3c(n2)Oc2ccccc2[C@H]3C(C)(C)C(=O)Nc2nncs2)cc1	–	–	–
